≈ marks a conversion by molar mass, not a printed value. Calls of active or inactive are those of the source. The rule behind the calls is not given here.
What was measured:
[1] = test system: rhinovirus B14; experiment: Minimum inhibitory concentration in vitro against HRV-14 in a plaque reduction assay; type: functional, human rhinovirus type 14; conditions: Rhinovirus B
Procedure, shortened: (§1)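 Plaque reduction assay in HeLa-Ohio cells. MIC is the concentration (μM) that cut plaque number by 50%.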

[2] = test system: Human rhinovirus sp.; experiment: (§2) In vitro inhibition of 80% of the serotypes; type: functional
Procedure, shortened: (§3)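 Fifteen rhinovirus serotypes (HRV-14 plus 14 more) were each run in a plaque reduction assay in HeLa-Ohio cells. The MIC for each serotype was the μM concentration giving 50% plaque reduction. MIC80 is the concentration that inhibited 80% of the serotypes tested.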

[3] = test system: rhinovirus B14; experiment: Minimum inhibitory concentration in vitro against HRV-14 in a plaque reduction assay; NA=Not active; type: functional, organism-based; conditions: human rhinovirus type 14; procedure, shortened: as §1
[4] = test system: Human rhinovirus 1A; experiment: Minimum inhibitory concentration against human rhinovirus serotype 1A; type: functional; procedure, shortened: as §1
[5] = test system: rhinovirus A1B; experiment: Minimum inhibitory concentration against human rhinovirus serotype 1B; type: functional; conditions: Rhinovirus A; procedure, shortened: as §1
[6] = test system: rhinovirus A2; experiment: (§4) Minimum inhibitory concentration against human rhinovirus serotype 2; type: functional; conditions: Rhinovirus A; procedure, shortened: as §1
[7] = test system: rhinovirus A21; experiment: Minimum inhibitory concentration against human rhinovirus serotype 21; type: functional; conditions: Rhinovirus A; procedure, shortened: as §1
[8] = test system: rhinovirus A22; experiment: Minimum inhibitory concentration against human rhinovirus serotype 22; type: functional; conditions: Rhinovirus A; procedure, shortened: as §1
[9] = test system: rhinovirus A25; experiment: Minimum inhibitory concentration against human rhinovirus serotype 25; type: functional; conditions: Rhinovirus A; procedure, shortened: as §1
[10] = test system: rhinovirus A30; experiment: Minimum inhibitory concentration against human rhinovirus serotype 30; type: functional; conditions: Rhinovirus A; procedure, shortened: as §1
[11] = test system: rhinovirus A41; experiment: Minimum inhibitory concentration against human rhinovirus serotype 41; type: functional; conditions: Rhinovirus A; procedure, shortened: as §1
[12] = test system: rhinovirus B6; experiment: Minimum inhibitory concentration against human rhinovirus serotype 6; type: functional; conditions: Rhinovirus B; procedure, shortened: as §1
[13] = test system: rhinovirus A67; experiment: Minimum inhibitory concentration against human rhinovirus serotype 67; type: functional; conditions: Rhinovirus A; procedure, shortened: as §1
[14] = test system: rhinovirus B86; experiment: Minimum inhibitory concentration against human rhinovirus serotype 86; type: functional; conditions: Rhinovirus B; procedure, shortened: as §1
[15] = test system: rhinovirus A89; experiment: Minimum inhibitory concentration against human rhinovirus serotype 89; type: functional; conditions: Rhinovirus A; procedure, shortened: as §1
[16] = test system: rhinovirus A2; experiment: as §4; type: functional; conditions: Rhinovirus A; procedure, shortened: as §1; remark: listed apart in the source
[17] = test system: rhinovirus B14; experiment: Minimum inhibitory concentration against human rhinovirus serotype 14; type: functional; conditions: Rhinovirus B; procedure, shortened: as §1
[18] = test system: rhinovirus A15; experiment: Minimum inhibitory concentration against human rhinovirus serotype 15; type: functional; conditions: Rhinovirus A; procedure, shortened: as §1
[19] = test system: rhinovirus A50; experiment: Minimum inhibitory concentration against human rhinovirus serotype 50; type: functional; conditions: Rhinovirus A; procedure, shortened: as §1
[20] = test system: Human rhinovirus sp.; experiment: as §2; type: functional; procedure, shortened: as §3; remark: listed apart in the source

Cc1cc(CCCCCOc2c(Cl)cc(-c3ccncc3)cc2Cl)on1 was tested, and the MIC [1] was 0.97 µM (≈ 0.38 µg/mL).

For Cc1cc(CCCCCOc2c(Cl)cc(-c3nc(C)c(C)s3)cc2Cl)on1, the MIC [1] was 2.59 µM (≈ 1.1 µg/mL) and the MIC80 [2] was 2.14 µM (≈ 0.91 µg/mL).

For Cc1cc(CCCCCOc2c(Cl)cc(-c3ncco3)cc2Cl)on1, the MIC [1] was 1.83 µM (≈ 0.698 µg/mL) and the MIC80 [2] was 1.71 µM (≈ 0.652 µg/mL).

In the case of Cc1cc(CCCCCOc2c(Cl)cc(-c3ccc(C)o3)cc2Cl)on1, the MIC [1] is reported as 2.64 µM (≈ 1.04 µg/mL) and the MIC80 [2] is reported as 1.27 µM (≈ 0.501 µg/mL).

Work on Cc1cc(CCCCCOc2c(Cl)cc(-c3cnco3)cc2Cl)on1 yielded an MIC [1] of 12.8 µM (≈ 4.86 µg/mL) and an MIC80 [2] of 2.24 µM (≈ 0.854 µg/mL).

For Cc1cc(CCCCCOc2c(Cl)cc(-c3cccs3)cc2Cl)on1, the MIC [1] was 7.32 µM (≈ 2.9 µg/mL) and the MIC80 [2] was 1.11 µM (≈ 0.44 µg/mL).

Cc1cc(CCCCCOc2c(Cl)cc(-c3cccnc3)cc2Cl)on1 showed an MIC [1] of 6.6 µM (≈ 2.58 µg/mL).

Work on Cc1cc(CCCCCOc2c(Cl)cc(-c3ccccn3)cc2Cl)on1 yielded an MIC [1] of 6.64 µM (≈ 2.6 µg/mL) and an MIC80 [2] of 1.38 µM (≈ 0.54 µg/mL).

Cc1cc(CCCCCOc2c(Cl)cc(-c3ccoc3)cc2Cl)on1 was tested, and the MIC [3] was “inactive” and the MIC80 [2] was 2.9 µM (≈ 1.1 µg/mL).

Compound Cc1cc(CCCCCOc2c(Cl)cc(-c3ccc(C)s3)cc2Cl)on1 has an MIC [1] of 5.2 µM (≈ 2.13 µg/mL) and an MIC80 [2] of 1.71 µM (≈ 0.702 µg/mL).

In the case of Cc1cc(CCCCCOc2c(Cl)cc(-c3ccco3)cc2Cl)on1, the MIC [1] is reported as 0.71 µM (≈ 0.27 µg/mL) and the MIC80 [2] is reported as 1.05 µM (≈ 0.399 µg/mL).

For Cc1cc(CCCCCOc2c(Cl)cc(-c3nc(C)c(C)o3)cc2Cl)on1, the MIC [1] was 2.79 µM (≈ 1.14 µg/mL) and the MIC80 [2] was 1.3 µM (≈ 0.532 µg/mL).

Cc1cc(CCCCCOc2c(Cl)cc(-c3ccc(Cl)s3)cc2Cl)on1 gave an MIC [1] of 5.3 µM (≈ 2.28 µg/mL) and an MIC80 [2] of 3.13 µM (≈ 1.35 µg/mL).

With Cc1cc(CCCCCOc2c(Cl)cc(-c3cccc(C)n3)cc2Cl)on1 the MIC [1] was 5.88 µM (≈ 2.38 µg/mL) and the MIC80 [2] was 1.93 µM (≈ 0.782 µg/mL).

For Cc1cc(CCCCCOc2c(Cl)cc(C3=NCCC3)cc2Cl)on1, the MIC [3] was “inactive”.

In the case of Cc1cc(CCCCCOc2c(Cl)cc(-c3nnn(C)n3)cc2Cl)on1, the MIC [1] is reported as 0.38 µM (≈ 0.151 µg/mL), the MIC [4] is reported as 0.38 µM (≈ 0.151 µg/mL) and the MIC [5] is reported as 0.05 µM (≈ 0.0198 µg/mL). For the same compound, the MIC [6] was 0.025 µM (≈ 0.00991 µg/mL), the MIC [7] was 0.02 µM (≈ 0.00793 µg/mL) and the MIC [8] was 0.008 µM (≈ 0.00317 µg/mL). It also gave an MIC [9] of 0.08 µM (≈ 0.0317 µg/mL), an MIC [10] of 0.23 µM (≈ 0.0911 µg/mL) and an MIC [11] of 0.63 µM (≈ 0.25 µg/mL). It also gave an MIC [12] of 0.23 µM (≈ 0.0911 µg/mL), an MIC [13] of 0.18 µM (≈ 0.0713 µg/mL) and an MIC [14] of 0.24 µM (≈ 0.0951 µg/mL). The MIC [15] was 0.01 µM (≈ 0.00396 µg/mL), the MIC [16] was 0.025 µM (≈ 0.00991 µg/mL) and the MIC80 [2] was 0.25 µM (≈ 0.0991 µg/mL). It also gave an MIC [17] of 0.38 µM (≈ 0.151 µg/mL), an MIC [18] of 0.25 µM (≈ 0.0991 µg/mL) and an MIC [19] of 0.06 µM (≈ 0.0238 µg/mL).

For Cc1cc(CCCCCOc2c(Cl)cc(-c3ccsc3)cc2Cl)on1, the MIC [3] was “inactive” and the MIC80 [2] was 2.88 µM (≈ 1.14 µg/mL).

For Cc1cc(CCCCCOc2c(Cl)cc(-c3cccn3C)cc2Cl)on1, the MIC [3] was “inactive”.

Compound Cc1cc(CCCCCOc2c(Cl)cc(C3=NCCO3)cc2Cl)on1 [WIN-54954] has an MIC [1] of 1.2 µM (≈ 0.46 µg/mL), an MIC [4] of 2.51 µM (≈ 0.962 µg/mL) and an MIC [5] of 0.17 µM (≈ 0.0652 µg/mL). For the same compound, the MIC [6] was 0.023 µM (≈ 0.00882 µg/mL), the MIC [7] was 0.02 µM (≈ 0.00767 µg/mL) and the MIC [8] was 0.02 µM (≈ 0.00767 µg/mL). It also gave an MIC [9] of 0.29 µM (≈ 0.111 µg/mL), an MIC [10] of 0.09 µM (≈ 0.0345 µg/mL) and an MIC [11] of 0.89 µM (≈ 0.341 µg/mL). It also gave an MIC [12] of 0.23 µM (≈ 0.0882 µg/mL), an MIC [13] of 0.18 µM (≈ 0.069 µg/mL) and an MIC [14] of 0.21 µM (≈ 0.0805 µg/mL). The MIC [15] was 0.02 µM (≈ 0.00767 µg/mL), the MIC80 [2] was 0.33 µM (≈ 0.126 µg/mL) and the MIC [17] was 1.2 µM (≈ 0.46 µg/mL). For the same compound, the MIC [18] was 0.41 µM (≈ 0.157 µg/mL) and the MIC [19] was 0.06 µM (≈ 0.023 µg/mL).

Cc1cc(CCCCCOc2c(Cl)cc(-c3nnnn3C)cc2Cl)on1 gave an MIC [1] of 2.04 µM (≈ 0.808 µg/mL), an MIC80 [2] of 7.02 µM (≈ 2.78 µg/mL) and an MIC80 [20] of 7.02 µM (≈ 2.78 µg/mL).

Source: ChEMBL document CHEMBL1126110, “Antirhinoviral activity of heterocyclic analogs of Win 54954” (1992)
